Results pooled from the literature.
Each line is one published result; the experiments were not run side by side.
Sample: plasma
Route: oral

SMILES	species	dose	setting	Vd/F [L]
C[C@@H](c1ccc2nccn2c1)n1nnc2ncc(-c3cnn(C)c3)nc21	human	200 mg		310
NC[C@@](O)(c1ccc(Cl)cc1)c1ccc(-c2cn[nH]c2)cc1	human	5 mg	patients	1400
Cc1cc(Nc2cc(N3CCN(C)CC3)nc(/C=C/c3ccccc3)n2)n[nH]1	human	120 mg/m²	multiple doses, patients	847
COc1ccc([C@@H]2CN(C(=O)[C@@H](O)CO)C[C@@]2(C)[C@@H](C)O)cc1OC1CN(c2ccc(C)cn2)C1	human	0.5 mg	single dose, healthy volunteers	40.7
CC(C)(Sc1ccncc1-c1ccc(C#N)c2ccccc12)C(=O)O	male human	2 mg	single dose, fasted, healthy volunteers	394
C[C@@]1(c2cc(NC(=O)c3ccc(C#N)cn3)ccc2F)C=CSC(N)=N1	human	3 mg	single dose	235
CO[C@H]1CC[C@H](N2C(=O)CNc3ncc(-c4ccc(C(C)(C)O)nc4)nc32)CC1	human	60 mg	patients	236
COC(=O)N[C@@H](C)CNc1nccc(-c2cn(C(C)C)nc2-c2cc(Cl)cc(NS(C)(=O)=O)c2F)n1	human	50 mg	single dose	260
N#CN1C[C@H](n2nc(-c3ccc(Oc4ccc(Cl)cn4)cc3)c(C(N)=O)c2N)CCC12CC2	human	600 mg	fasted	1060
c1cnc2ccc(Nc3nc(NC4CC4)c4nc[nH]c4n3)cc2c1	human	100 mg/m²	patients	163
C=C(F)C(=O)N1CCN(c2nc(OC[C@@H]3CCCN3C)nc3c2CCN(c2cccc4cccc(Cl)c24)C3)C[C@@H]1CC#N	human	600 mg	single dose, fasted	527
COc1cc(C(=O)NC2CCN(C)CC2)c(F)cc1Nc1ncc(C(F)(F)F)c(Oc2cccc3c2C(=O)N(C)C3)n1	human	50 mg	single dose, patients	581
CC(C)(C)OC[C@@H]1C(=O)NCCN1C(=O)C[C@H](N)Cc1cc(F)c(F)cc1F	male human	5 mg	multiple doses, steady state	1960
